Compound activity deposited in PubChem by Johns Hopkins Ion Channel Center.
Sampled rows, rich in hits. Any-hit rate of the full collection: about 2.3%.
TRPC4 act = opens the mouse TRPC4 cation channel; Q9QUQ5; HEK293 TRPC4beta/mu-opioid, Fluo4 calcium fluorescence; hits give high values; B-score at 10 µM; actives 0.49% (n = 310,000);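 active means B-score above 5 SD of library B-scores, and initial fluorescence ratio not above library mean plus 5 SD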;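 further: positive B-score marks a calcium rise read as TRPC4 activation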
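Assay system: HEK293 stable line with TRPC4beta plus mu-opioid receptor. Times: dye 45 min RT, read 110 s. Measured by: kinetic Fluo4 calcium fluorescence. Measure: B score of integrated ratio. Controls: assay buffer as low control, maximal DAMGO as high control.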
TRPC6 inh = mouse TRPC6 channel inhibition; Q61143; HEK293-TRPC6, membrane potential dye, ACh-evoked depolarization; hits give low values; B-score at 10 µM; actives 1.1% (n = 310,000);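 active means B-score under library mean minus 3 SD, initial fluorescence not abnormally high, positive integrated signal ratio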;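 further: B-score derived from integrated fluorescence ratio over the kinetic read; more negative B-score means stronger inhibition of depolarization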
Target sequence (Q61143 whole entry, looked up): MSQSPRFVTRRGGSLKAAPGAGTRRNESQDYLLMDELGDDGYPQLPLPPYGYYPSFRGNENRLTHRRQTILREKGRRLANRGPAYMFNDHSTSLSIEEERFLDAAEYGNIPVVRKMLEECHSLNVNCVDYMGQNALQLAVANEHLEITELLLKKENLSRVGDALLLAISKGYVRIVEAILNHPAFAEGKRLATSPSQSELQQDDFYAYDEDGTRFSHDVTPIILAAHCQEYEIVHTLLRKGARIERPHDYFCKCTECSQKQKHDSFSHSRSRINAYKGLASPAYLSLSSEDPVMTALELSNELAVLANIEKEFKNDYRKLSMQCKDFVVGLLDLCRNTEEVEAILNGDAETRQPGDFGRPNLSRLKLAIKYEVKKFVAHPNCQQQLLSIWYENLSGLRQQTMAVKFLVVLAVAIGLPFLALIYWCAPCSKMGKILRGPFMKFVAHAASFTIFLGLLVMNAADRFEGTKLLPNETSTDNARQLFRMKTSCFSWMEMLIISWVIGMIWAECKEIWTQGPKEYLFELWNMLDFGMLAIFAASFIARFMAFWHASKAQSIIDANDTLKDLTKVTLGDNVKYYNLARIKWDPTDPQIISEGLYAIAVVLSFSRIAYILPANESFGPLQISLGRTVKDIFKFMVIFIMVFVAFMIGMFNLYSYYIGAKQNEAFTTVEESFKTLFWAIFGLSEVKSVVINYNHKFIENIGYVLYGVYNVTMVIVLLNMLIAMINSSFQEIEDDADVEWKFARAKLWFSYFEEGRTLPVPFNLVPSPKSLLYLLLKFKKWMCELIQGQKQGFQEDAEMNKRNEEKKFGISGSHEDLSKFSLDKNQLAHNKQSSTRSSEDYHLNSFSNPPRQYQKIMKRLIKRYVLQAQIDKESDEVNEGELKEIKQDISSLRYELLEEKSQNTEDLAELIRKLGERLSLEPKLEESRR
TRPC6 act = activators of mouse TRPC6 channel | AID 2550 | actives 0.13% (n = 310,000) | B-score at 10 µM | HEK293-TRPC6 membrane potential dye fluorescence; hits give high values;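 active means B-score of the integrated fluorescence ratio above library mean plus 3 SD, and starting fluorescence ratio within library mean plus 5 SD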;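 further: higher score means more depolarization so channel activation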
TRPC4 block = inhibitors of mouse TRPC4 channel. Q9QUQ5. HEK293 TRPC4beta/mu-opioid, DAMGO-evoked Fluo4 calcium flux; hits give low values. B-score at 10 µM. actives 0.39% (n = 300,000);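 active means B-score over 3 SD under the library average, no early fluorescence shift, positive overall ratio signal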
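System: stable TRPC4beta/mu-opioid receptor HEK293 cells; Dosing: single-point compound dosing; Measured by: Fluo4 Ca2+ flux fluorescence; Read-out basis: per-well B score of integrated baseline-normalized Fluo4 ratio.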
TRPC4 potent = TRPC4 (mouse) allosteric potentiation | HEK293 TRPC4beta/mu-opioid, DAMGO EC20, Fluo-4 Ca2+ flux; hits give high values | Q9QUQ5 | AID 2227 | actives 0.42% (n = 310,000) | B-score at 10 µM;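 active means B-score of calcium response area above 5 SD of library B-scores, with initial fluorescence ratio within 5 SD of library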;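 further: B-score of integrated fluorescence ratio over time as area under calcium response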
TRPC4 sel inh 2 = mouse TRPC4 off-target activity of TRPC6 inhibitors, second screen | shares compounds with TRPC6 inh | HEK293 TRPC4/MOR, membrane potential dye fluorescence; channel activated by saturating DAMGO dose | inhibition, % at 10 µM | actives 42% (n = 920) | AID 2776;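 active means compounds whose fluorescence signal differed from control wells by over 3 SD, either direction, in both duplicate plates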
TRPC4 spec = mouse TRPC4 off-target activity of TRPC6 inhibitors; HEK293 TRPC4/mu-opioid, membrane potential fluorescence; AID 2777; activity change, negative = inhibition, % at 10 µM; shares compounds with TRPC6 inh; actives 61% (n = 920);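 active means rise or fall in signal beyond 3 SD of buffer-only wells in both replicate plates, either sign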;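 further: integrated kinetic ratio of fluorescence range over baseline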
HEK293 MPD ctr 2-1 = second check of TRPC6 inhibitor effects in parental HEK293 cells. shares compounds with TRPC6 inh. parental HEK293 membrane potential dye fluorescence; maximal acetylcholine challenge after compound addition. signal change vs control, % at 10 µM. actives 31% (n = 920). AID 2779;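 active means membrane potential signal moving either way by over 3 SD of the maximum-effect control, in both duplicate plates, meaning non-specific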
HEK293 MPD ctr-1 = counter-screen for TRPC6 inhibitors: effect in parental HEK293 cells | shares compounds with TRPC6 inh | parental HEK293 membrane potential dye fluorescence | membrane potential signal change, % at 10 µM | actives 60% (n = 920) | AID 2780;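 active means membrane potential signal shifting up or down by more than 3 SD of buffer-only wells, on both duplicate plates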
HEK293 MPD ctr-2 = counter-screen for TRPC6 modulators: effect in parental HEK293 cells | shares compounds with TRPC6 inh | membrane potential dye fluorescence | membrane potential signal change, % at 10 µM | actives 51% (n = 2,400);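 active means membrane potential signal moves up or down beyond 5 SD from buffer-only wells, on both duplicate plates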
HEK293 MPD ctr 2-2 = second counter-screen for TRPC6 modulators: effect in parental HEK293 cells; shares compounds with TRPC6 inh; membrane potential dye fluorescence; after compound, maximal acetylcholine stimulation; inhibition, % at 10 µM; actives 14% (n = 2,400);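 active means membrane potential signal drops by more than 5 SD from the mean control signal, in both duplicate plates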;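 further: plate controls were acetylcholine ECmax control wells for no effect and buffer only wells for full effect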
TRPC4/MOR mod = tests whether TRPC6 modulators also affect mouse TRPC4. shares compounds with TRPC6 inh. HEK293 TRPC4/mu-opioid, membrane potential fluorescence. percent change from control (negative = decrease, positive = increase), % at 10 µM. actives 69% (n = 2,400). AID 488927;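 active means membrane potential signal moved up or down beyond 5 SD of buffer control wells, in both duplicate plates, actives on both sides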;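 further: plate controls were assay buffer wells for no effect and DAMGO maximal-effect wells for full effect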
TRPC4 ctr inh 2 = second selectivity test of TRPC6 modulators against mouse TRPC4. shares compounds with TRPC6 inh. AID 488928. actives 55% (n = 2,400). inhibition, % at 10 µM. HEK293 TRPC4/mu-opioid, membrane potential dye fluorescence; stimulated with maximal-effect DAMGO;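 active means drop in membrane potential signal beyond 5 SD of the control wells in both duplicate plates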;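 further: TRPC4 counter screen for TRPC6 hits run under conditions tuned for TRPC6 not TRPC4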
TRPC6 inh conf = mouse TRPC6 inhibitor confirmation | shares compounds with TRPC6 inh | HEK293-TRPC6, membrane potential dye, ACh-evoked depolarization | actives 43% (n = 3,300) | AID 488960 | inhibition, % at 10 µM;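 active means fluorescence ratio falls more than 5 SD below the full-stimulation control mean, in both duplicate runs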;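 further: integrated fluorescence ratio of peak minus minimum over baseline after agonist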
TRPC6 act conf = confirmation of mouse TRPC6 activators. actives 11% (n = 2,800). activation, % at 10 µM. HEK293-TRPC6 membrane potential dye fluorescence, FDSS. AID 488961. shares compounds with TRPC6 inh;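 active means ratio signal rise beyond 5 SD above unstimulated control wells' mean, seen in both duplicate runs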;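 further: plate controls were buffer EC0 wells for no effect and acetylcholine ECmax response for full effect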
* marks the source's active call; other numbers are inactive results; i = inactive; · = no result shown.

SMILES	TRPC4 act	TRPC6 inh	TRPC6 act	TRPC4 block	TRPC4 potent	HEK293 MPD ctr-2	HEK293 MPD ctr 2-2	TRPC4/MOR mod	TRPC4 ctr inh 2	TRPC6 inh conf	TRPC6 act conf	others
CCC(CO)(C(=O)OC1CC2CCC(C1)N2C)c1ccccc1 (centres undefined)	i	-7.6*	i	i	i	·	·	·	·	89%*	i	TRPC4 sel inh 2=i;TRPC4 spec=i;HEK293 MPD ctr 2-1=-46%*;HEK293 MPD ctr-1=i
CN1CCc2nc3sc(C#N)c(N)c3c(-c3cccs3)c2C1	i	-9.2*	i	i	i	-192%*	i	-32%*	34%*	i	i
O=C(Cc1cccs1)N1CCC2(CC1)OCCO2	i	i	i	i	i	·	·	·	·	·	·
CN1C(=O)C(O)N=C(c2ccccc2)c2ccccc21 (centres undefined)	i	i	i	i	i	·	·	·	·	·	·
CCCCSP1(=S)NCCCO1 (centres undefined)	i	i	i	i	i	·	·	·	·	·	·
O=C(O)c1ccccc1NC(=O)N1C[C@H]2C[C@@H](C1)c1cccc(=O)n1C2	i	i	i	i	i	·	·	·	·	·	·
O=C(c1ccc(Cl)cc1)C1CCCN(Cc2ccc3ncccc3c2)C1 (centres undefined)	80*	i	i	i	i	·	·	·	·	·	·
C#CCN(C)[C@H](C)Cc1ccccc1	i	i	i	i	i	·	·	·	·	·	·
O=C(CCNC(=O)N1C[C@H]2C[C@@H](C1)c1cccc(=O)n1C2)Nc1ccc(F)cc1	i	i	i	i	i	·	·	·	·	·	·
CN1CCCC(C(O)(c2ccccc2)c2ccccc2)C1 (centres undefined)	i	i	i	i	i	·	·	·	·	·	·
COCc1ccc(CN2CCCC(C(=O)c3sccc3C)C2)o1 (centres undefined)	i	i	i	i	i	·	·	·	·	·	·
O=C(c1ccc2c3c(cccc13)CC2)C1CCCN(Cc2ncc[nH]2)C1 (centres undefined)	46*	i	i	i	i	·	·	·	·	·	·
CCCn1ncc(CN2CCCC(C(=O)c3cccc(OC)c3)C2)c1C (centres undefined)	i	-5.9*	i	i	i	124%*	i	28%*	i	50%*	·
CCc1ccc(CN2CCCC(C(=O)c3sccc3C)C2)o1 (centres undefined)	i	i	i	-8*	i	·	·	·	·	·	·
COc1ccc(OCCOc2cccc(C=C3C(=O)NC(=O)NC3=O)c2)cc1	i	i	i	i	i	·	·	·	·	·	·
COc1ccc2ccccc2c1CNCCc1ccccc1	i	-7.8*	i	i	i	·	·	·	·	66%*	·	TRPC4 sel inh 2=i;TRPC4 spec=16%*;HEK293 MPD ctr 2-1=i;HEK293 MPD ctr-1=5.0%*
c1ccc(CNc2c3c(nc4ccccc24)CCC3)cc1	i	-5.8*	i	i	i	i	i	i	52%*	i	i
O=[N+]([O-])c1ccccc1CNCCc1c[nH]c2ccccc12	i	-5.5*	i	i	i	i	i	i	42%*	i	i
N#Cc1cc(F)c(N2CCNCC2)cc1Cl	i	i	i	i	i	·	·	·	·	·	·
O=[N+]([O-])c1ccc(C[n+]2c(-c3ccccc3)cc(-c3ccccc3)cc2-c2ccccc2)cc1	i	i	i	i	i	·	·	·	·	·	·
C=CCN1CCc2cccc3c2[C@H]1Cc1ccc(O)c(O)c1-3	i	i	i	i	i	·	·	·	·	·	·
CCN(CCO)c1ccc(N=Cc2c(O)n(C)c(=S)[nH]c2=O)cc1	i	-7.5*	23*	i	i	162%*	i	26%*	i	36%*	54%*
Brc1ccccc1CNCCc1ccc2c(c1)OCO2	i	i	i	i	i	·	·	·	·	·	·
CC(C)Oc1cc(-n2c(=S)[nH]c3ccccc3c2=O)c(Cl)cc1Cl	i	i	i	i	12*	·	·	·	·	·	·
COC(=O)CSC1=NP(=S)(SCC(=O)OC)N2CCCC2=C1C#N (centres undefined)	i	i	i	i	i	·	·	·	·	·	·
CCCN1CCC[C@@H]2Cc3[nH]ncc3C[C@H]21	i	i	i	i	i	·	·	·	·	·	·
N#CC(C#N)=NNc1ccc(-n2ccc(C(F)(F)F)n2)cc1	i	-9.2*	i	i	i	170%*	i	27%*	71%*	62%*	i
